# Measured values pooled from the literature.
# Each line is one published result; the experiments were not run side by side.
# FOLH1: Glutamate carboxypeptidase 2 (FOLH1, Homo sapiens, UniProt Q04609)
# PIK3CA: Phosphatidylinositol 4,5-bisphosphate 3-kinase catalytic subunit alpha isoform (PIK3CA, Homo sapiens, UniProt P42336)
target,effect on,mode,method,endpoint,result,Structure (SMILES)
"Granzyme B (GZMB, Homo sapiens, UniProt P10144)",enzyme activity,inhibitor,fluorescence,Ki,0.0072 µM,CC[C@H](C)[C@H](NC(=O)C[C@@H](NC(=O)CCC(=O)O)C(=O)O)C(=O)N[C@H]1CCc2cccc3c2N(C1=O)[C@H](C(=O)NCc1cn[nH]n1)C3
FOLH1,binding,,radioligand,Kd,0.0116 µM,O.O=C([O-])CN(CCN(CC(=O)[O-])Cc1cc(CCC(=O)O)ccc1O)Cc1cc(CCC(=O)NCCCCCC(=O)NCCCC[C@H](NC(=O)N[C@@H](CCC(=O)O)C(=O)O)C(=O)O)ccc1[O-].[Ga+3]
PIK3CA,enzyme activity,inhibitor,radiometric,IC50,> 10 µM,CN(C)C(=O)c1cc2cnc(Nc3cc(C(F)(F)F)c(-c4cccc5c(=O)cc(N6CCOCC6)oc45)cn3)nc2n1C1CCCC1
FOLH1,binding,,radioligand,Kd,0.0133 µM,CC1(C)CN(CCCCC(=O)N[C@H](Cc2ccccc2)C(=O)N[C@H](Cc2ccccc2)C(=O)N[C@H](CCCCNC(=O)CCCCCCC(=O)NCCCC[C@H](NC(=O)N[C@@H](CCC(=O)O)C(=O)O)C(=O)O)C(=O)O)CC[N]2CC(C)(C)[S][Tc]2(=[O])[S]1 (stereo partly shown)
"Speckle-type POZ protein (SPOP, Homo sapiens, UniProt O43791)",binding,,BLI,Kd,2.64 µM,COc1nc(-c2cccc(-c3ccccc3)c2C)ccc1CNCCNC(=O)CCCCCCCCCCC(=O)N1CCN(CCNC(=O)c2cc3c(=O)n4cccc(C)c4nc3n(CCc3cccs3)c2=N)CC1
PIK3CA,enzyme activity,inhibitor,ADP detection,IC50,0.205 µM,C=CCN1C(=O)C(=Nc2cccc(C)c2)c2ccccc21
PIK3CA,enzyme activity,inhibitor,radiometric,IC50,0.472 µM,CN(C)C(=O)c1cc2cnc(Nc3ccc(-c4cccc5c(=O)cc(N6CCOCC6)oc45)cc3)nc2n1C1CCCC1
"Phosphatidylinositol 4,5-bisphosphate 3-kinase catalytic subunit beta isoform (PIK3CB, Homo sapiens, UniProt P42338)",enzyme activity,inhibitor,ADP detection,IC50,0.038 µM,COc1cc(N=C2C(=O)N(Cc3ccccc3)c3ccccc32)cc(OC)c1
PIK3CA,enzyme activity,inhibitor,radiometric,IC50,0.0325 µM,CN(C)C(=O)c1cc2cnc(Nc3ccc4c(=O)cc(N5CCOCC5)oc4c3)nc2n1C1CCCC1
PIK3CA,enzyme activity,inhibitor,ADP detection,IC50,0.0434 µM,O=C1C(=Nc2ccc(Cl)cc2Br)c2ccccc2N1Cc1ccc(Br)cc1
"T1R2/T1R3 (Homo sapiens, UniProt Q7RTX0+Q8TE23)",calcium signal,agonist,,EC50,2750 µM,O=S(=O)(O)NC1CCCCC1
PIK3CA,enzyme activity,inhibitor,ADP detection,IC50,0.098 µM,CCc1ccc(N=C2C(=O)Nc3ccccc32)cc1
FOLH1,binding,,radioligand,Kd,0.0061 µM,CC1(C)CN(CCCCC(=O)N[C@@H](CCC(=O)O)C(=O)N[C@@H](CCC(=O)O)C(=O)N[C@H](CCCCNC(=O)CCCCCCC(=O)NCCCC[C@H](NC(=O)N[C@@H](CCC(=O)O)C(=O)O)C(=O)O)C(=O)O)CC[N]2CC(C)(C)[S][Tc]2(=[O])[S]1 (stereo partly shown)
